# Experimental data published in ChEMBL document CHEMBL1799919, “Design, synthesis, biological evaluation, and structure-activity relationships of substituted phenyl 4-(2-oxoimidazolidin-1-yl)benzenesulfonates as new tubulin inhibitors mimicking combretastatin A-4” (J Med Chem, 2011).
# Calls of active or inactive are those of the source. The rule behind the calls is not given here.
# Key:
# [1] = tested on: HT-29; assay: Antiproliferative activity against human HT-29 cells after 48 hrs by sulforhodamine B assay; assay type: functional, cell-based; details: HT-29, 48 h
# [2] = tested on: M21; assay: Antiproliferative activity against human M21 cells after 48 hrs by sulforhodamine B assay; assay type: functional, cell-based; details: M21, 48 h
# [3] = tested on: MCF7; assay: Antiproliferative activity against human MCF7 cells after 48 hrs by sulforhodamine B assay; assay type: functional, cell-based; details: MCF7, 48 h
# [4] = tested on: M21; assay: Cell cycle arrest in human M21 cells assessed as accumulation at G0/G1 phase at 5 times IC50 after 24 hrs using propidium iodide staining by flow cytometric analysis (reference value: 61%); assay type: functional
# [5] = tested on: M21; assay: Cell cycle arrest in human M21 cells assessed as accumulation at S phase at 5 times IC50 after 24 hrs using propidium iodide staining by flow cytometric analysis (reference value: 30%); assay type: functional
# [6] = tested on: M21; assay: Cell cycle arrest in human M21 cells assessed as accumulation at G2/M phase at 5 times IC50 after 24 hrs using propidium iodide staining by flow cytometric analysis (reference value: 9%); assay type: functional
# [7] = tested on: MDA-MB-231; assay: Displacement of N,N'-ethylenebis(iodoacetamide) from colchicine-binding site of beta-tubulin in human MDA-MB-231 cells at 1000 times IC50 preincubated for after 2 hrs before N,N'-ethylenebis(iodoacetamide) addition measured after 1.5 hrs by chemiluminescence assay; assay type: cell-based
# Summary of the method: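 EBI (100 μM final) added for 1.5 h at 37 °C; controls received 0.5% DMSO. Lysates (20 μg protein) run on 10% SDS-PAGE and blotted with anti-β-tubulin (TUB 2.1). β-tubulin–EBI adduct band detected by ECL.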
# [8] = tested on: CHO; assay: Antiproliferative activity against CHO cells after 48 hrs by sulforhodamine B assay; assay type: functional, cell-based; details: Cricetulus griseus
# [9] = tested on: K562; assay: Antiproliferative activity against human K562 cells after 48 hrs by sulforhodamine B assay; assay type: functional, cell-based; details: K562, 48 h
# [10] = tested on: L1210; assay: Antiproliferative activity against mouse L1210 cells after 48 hrs by sulforhodamine B assay; assay type: functional, cell-based; details: L1210, 48 h
# [11] = Antiproliferative activity against mouse P388D1 cells after 48 hrs by sulforhodamine B assay; assay type: functional, cell-based; details: P388D1, 48 h
# [12] = Antiproliferative activity against mouse B16F0 cells after 48 hrs by sulforhodamine B assay; assay type: functional, cell-based; details: B16F0, 48 h
# [13] = tested on: DU-145; assay: Antiproliferative activity against human DU145 cells after 48 hrs by sulforhodamine B assay; assay type: functional, cell-based; details: DU-145, 48 h
# [14] = tested on: HT-1080; assay: Antiproliferative activity against human HT1080 cells after 48 hrs by sulforhodamine B assay; assay type: functional, cell-based; details: HT-1080, 48 h
# [15] = tested on: MDA-MB-231; assay: Antiproliferative activity against human MDA-MB-231 cells after 48 hrs by sulforhodamine B assay; assay type: functional, cell-based; details: MDA-MB-231, 48 h
# [16] = tested on: SK-OV-3; assay: Antiproliferative activity against human SKOV3 cells after 48 hrs by sulforhodamine B assay; assay type: functional, cell-based; details: SK-OV-3, 48 h
# [17] = tested on: CCRF-CEM; assay: Antiproliferative activity against human CEM cells after 48 hrs by sulforhodamine B assay; assay type: functional, cell-based
# [18] = tested on: CHO-TAX 5-6; assay: Antiproliferative activity against paclitaxel-resistant CHO-TAX 5-6 cells after 48 hrs by sulforhodamine B assay; assay type: functional, cell-based; details: Cricetulus griseus, CHO-TAX 5-6, 48 h
# [19] = tested on: CHO-TAX 5-6; assay: Resistant ratio of IC50 for paclitaxel-resistant CHO-TAX 5-6 cells to IC50 for CHO cells; assay type: functional, Cricetulus griseus
# Summary of the method: (§1)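 Ratio of the IC50 in the resistant line (CEM-VLB, CHO-TAX 5-6 or CHO-VV 3-2) to the IC50 in its parental line (CEM or CHO).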
# [20] = Antiproliferative activity against multidrug-resistant human CEM/VLB cells after 48 hrs by sulforhodamine B assay; assay type: functional
# [21] = tested on: CEM-VLB; assay: Resistant ratio of IC50 for multidrug-resistant human CEM-VLB cells to IC50 for human CEM cells; assay type: functional; summary of the method: as §1
# [22] = tested on: M21; assay: Disruption of cytoskeleton microtubule structure of human M21 cells at 5 times IC50 after 16 hrs by indirect immunofluorescence assay; assay type: functional, cell-based
# Summary of the method: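 Fixed in 3.7% formaldehyde, permeabilized with saponin, and stained with anti-β-tubulin (TUB 2.1), Alexa-488 secondary and DAPI. Microtubule structure scored by fluorescence microscopy.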
# [23] = tested on: HT-1080; assay: Antivasculogenic activity against human HT1080 cells xenografted in chicken chorioallantoic membrane assessed as inhibition of tumor growth at 3 ug per egg, iv measured on day 14 by CAM assay; assay type: functional
# [24] = Toxicity against fertilized chicken embryo assessed as mortality at 3 ug per egg, iv by CAM assay; assay type: organism-based, Gallus gallus; details: in vivo, read-out: Activity
# Summary of the method: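 Fertilized chicken eggs incubated 10 days with automatic turning, then static. HT-1080 cells (3.5 × 10^5 cells/egg) grafted onto exposed CAM. On day 11, drug in DMSO diluted into cremophor/ethanol/PBS (6.25/6.25/87.5 v/v) excipient, DMSO below 0.5%, 100 μL injected iv into 10-12 eggs. Eggs incubated to day 17, dead embryos counted. Untreated eggs used for normalization. Two independent experiments, at least 10 eggs each.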
# [25] = tested on: CHO-VV 3-2; assay: Antiproliferative activity against colchicine- and vinblastine-resistant CHO-VV 3-2 cells after 48 hrs by sulforhodamine B assay; details: Cricetulus griseus, CHO-VV 3-2, 48 h
SMILES,IC50 [1] [nM],IC50 [2] [nM],IC50 [3] [nM],Activity [4] [%],Activity [5] [%],Activity [6] [%],inhibition [7],Activity [22],other results
CCOc1cccc(OS(=O)(=O)c2ccc(N3CCNC3=O)cc2)c1,18,12,19,2,20,78,Active,Active,IC50 [8]: 32 nM; IC50 [9]: 18 nM; IC50 [10]: 19 nM; IC50 [11]: 20 nM; IC50 [12]: 65 nM; IC50 [13]: 72 nM; IC50 [14]: 34 nM; IC50 [15]: 55 nM; IC50 [16]: 42 nM; IC50 [17]: 20 nM; IC50 [18]: 12 nM; Ratio IC50 [19]: 0.38; IC50 [20]: 32 nM; Ratio IC50 [21]: 1.6; Activity [23]: Active; mortality [24]: 13%; IC50 [25]: 39 nM
COc1cc2c(c(OC)c1OC)-c1ccc(OC)c(=O)cc1[C@@H](NC(C)=O)CC2 [COLCHICINE],,,,,,,,,IC50 [8]: 220 nM; IC50 [9]: 6.8 nM; IC50 [10]: 6.9 nM; IC50 [11]: 28 nM; IC50 [12]: 13 nM; IC50 [14]: 1.1 nM; IC50 [15]: 2.9 nM; IC50 [16]: 2.1 nM; IC50 [17]: 7.9 nM; IC50 [18]: 140 nM; IC50 [20]: 360 nM; IC50 [25]: 620 nM
O=C1NCCN1c1ccc(S(=O)(=O)Oc2cccc(I)c2)cc1,11,10,18,2,21,77,Active,Active,IC50 [8]: 17 nM; IC50 [9]: 14 nM; IC50 [10]: 19 nM; IC50 [11]: 18 nM; IC50 [12]: 30 nM; IC50 [13]: 57 nM; IC50 [14]: 19 nM; IC50 [15]: 48 nM; IC50 [16]: 23 nM; IC50 [17]: 17 nM; IC50 [18]: 8.9 nM; Ratio IC50 [19]: 0.52; IC50 [20]: 18 nM; Ratio IC50 [21]: 1.1; Activity [23]: Active; mortality [24]: 43%; IC50 [25]: 20 nM
O=C1NCCN1c1ccc(S(=O)(=O)Oc2cc(F)cc(F)c2)cc1,36,15,47,12,29,59,Active,Active,
CC(=O)O[C@H]1C(=O)[C@@]2(C)[C@H]([C@H](OC(=O)c3ccccc3)[C@]3(O)C[C@H](OC(=O)[C@H](O)[C@@H](NC(=O)c4ccccc4)c4ccccc4)C(C)=C1C3(C)C)[C@]1(OC(C)=O)CO[C@@H]1C[C@@H]2O [PACLITAXEL],,,,,,,,,IC50 [8]: 170 nM; IC50 [9]: 0.71 nM; IC50 [10]: 0.4 nM; IC50 [11]: 35 nM; IC50 [12]: 28 nM; IC50 [13]: 1.3 nM; IC50 [14]: 0.15 nM; IC50 [16]: 2.6 nM; IC50 [17]: 0.27 nM; IC50 [18]: 520 nM; IC50 [25]: 140 nM
O=C1NCCN1c1ccc(S(=O)(=O)Oc2cccc([N+](=O)[O-])c2)cc1,100,48,60,56,13,31,Active,Active,
CC[C@]1(O)C[C@@H]2CN(CCc3c([nH]c4ccccc34)[C@@](C(=O)OC)(c3cc4c(cc3OC)N(C)[C@H]3[C@@](O)(C(=O)OC)[C@H](OC(C)=O)[C@]5(CC)C=CCN6CC[C@]43[C@@H]65)C2)C1 [VINBLASTINE],,,,,,,,,IC50 [8]: 17 nM; IC50 [9]: 0.36 nM; IC50 [10]: 0.16 nM; IC50 [11]: 1.8 nM; IC50 [12]: 0.099 nM; IC50 [13]: 0.063 nM; IC50 [14]: 0.099 nM; IC50 [15]: 0.12 nM; IC50 [16]: 0.039 nM; IC50 [17]: 0.38 nM; IC50 [18]: 6.9 nM; Ratio IC50 [19]: 0.41; IC50 [20]: 600 nM; Ratio IC50 [21]: 1579; IC50 [25]: 66 nM
O=C1NCCN1c1ccc(S(=O)(=O)Oc2ccccc2Cl)cc1,66,45,73,2,15,83,Active,Active,
Cc1ccccc1OS(=O)(=O)c1ccc(N2CCNC2=O)cc1,33,26,30,11,15,74,Active,Active,
O=C1NCCN1c1ccc(S(=O)(=O)Oc2cc(F)c(F)c(F)c2)cc1,73,43,91,4,31,65,Active,Active,
Cc1ccc(OS(=O)(=O)c2ccc(N3CCNC3=O)cc2)c(C)c1,51,39,50,0,0,100,Active,Active,
O=C1NCCN1c1ccc(S(=O)(=O)Oc2ccccc2F)cc1,51,34,61,18,34,48,Active,Active,
O=C1NCCN1c1ccc(S(=O)(=O)Oc2ccc3[nH]ccc3c2)cc1,70,65,100,19,17,64,Active,Active,
O=C1NCCN1c1ccc(S(=O)(=O)Oc2ccc(F)c(F)c2)cc1,75,47,100,2,26,72,Active,Active,
COc1cccc(OS(=O)(=O)c2ccc(N3CCNC3=O)cc2)c1,29,24,34,1,1,98,Active,Active,
CCCc1cccc(OS(=O)(=O)c2ccc(N3CCNC3=O)cc2)c1,34,27,51,2,25,73,Active,Active,
CCCc1ccc(OS(=O)(=O)c2ccc(N3CCNC3=O)cc2)cc1,77,59,110,1,18,81,Active,Active,
O=C1NCCN1c1ccc(S(=O)(=O)Oc2ccc(F)cc2F)cc1,41,35,55,2,26,72,Active,Active,
O=C1NCCN1c1ccc(S(=O)(=O)Oc2ccc(Cl)cc2)cc1,87,58,88,0,0,100,Active,Active,
